# Measured values published in the EternaBench riboswitch data.
# Key:
# MS2 coat protein [1] = assay: apparent Kd, MS2 coat protein; higher = weaker binding; RNA-MaP array
# How it was run: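 Designs measured on fewer than 10 clusters were excluded from the data. The rest were RNAs transcribed from sequenced DNA templates on an Illumina sequencing chip and incubated at room temperature, with or without input ligand, with fluorescently labeled MS2 coat protein at 1.5 nM to 3 μM for 0.8–1.5 h at the lowest to 10–20 min at the highest concentrations. Apparent Kd is the median of the per-cluster binding-curve fits.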
# MS2 coat protein [2] = assay: apparent Kd, MS2 coat protein; higher = weaker binding; RNA-MaP array; FMN 200 µM where present
# How it was run: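 Binding was read on Illumina sequencing-chip clusters where stalled E. coli RNA polymerase had transcribed each design. A titration of SNAP-549-labelled MS2 coat protein began at 0.7 or 1.5 nM and doubled to 3 µM, once without ligand and once with constant ligand, in 100 mM Tris-HCl pH 7.5, 80 mM KCl, 4 mM MgCl2, BSA, DTT, yeast tRNA and Tween-20. The apparent Kd is the median of filtered per-cluster binding-curve fits, based on green signal normalised to red-channel RNA signal and control-cluster median Fmax.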
# [3] = designed as: OFF switch for flavin mononucleotide, no ligand
# [4] = ligand present: flavin mononucleotide, designed as: OFF switch for flavin mononucleotide
# [5] = designed as: ON switch for flavin mononucleotide, no ligand
# [6] = ligand present: flavin mononucleotide, designed as: ON switch for flavin mononucleotide
sequence,measurement,setting,value
UGCCCACAGGAGAAGGUGGCUCAACCAGAGCGCCAAGGAUAUCCGGAGUUACUCCUCACUACAUGAGGAUCACCCAUGUUUCAU,apparent Kd,MS2 coat protein [1]; [3],71.5 nM
same,apparent Kd,MS2 coat protein [1]; [4],54.6 nM
CGGAAUUCAGGAUAUGGCAUAUCCUACAUGAGGAUCACCCAUGUAUGACCCGUGUGCCGGCCAGAAGGGAACGCUG,apparent Kd,MS2 coat protein [1]; [3],10.8 nM
same,apparent Kd,MS2 coat protein [1]; [4],12 nM
AUCGAUAAGAAGAAGGUGUGACAUGAGGAUCACCCAUGUUAUUGAACAGCACAUGAUCACAGAUACAAGGAUAUUCUACGUAUG,apparent Kd,MS2 coat protein [1]; [3],24.4 nM
same,apparent Kd,MS2 coat protein [1]; [4],23.7 nM
UGAGUUUACUGAGGAUAUUCGGGUCCGACGACAUGAGGAUCACCCAUGUUAGUAAUGCUGCAAGGGAAGAAGGCAGAAAGAACU,apparent Kd,MS2 coat protein [1]; [3],13.7 nM
same,apparent Kd,MS2 coat protein [1]; [4],10.7 nM
AAGGGCGACGGACAGGAUAUAGUUAUUGUUACAUGAGGAUCACCCAUGUCUCCAGGUCUUUGACGCUAGAAGGGUCCCUCCUCGAC,apparent Kd,MS2 coat protein [1]; [5],61.2 nM
same,apparent Kd,MS2 coat protein [1]; [6],26.5 nM
AUCAUGUUAGGAUAUACAAUGUAACGAUCAUUCUUGUAUGCGUAGAAGGAACAUGAGGAUCACCCAUGUGGAAG,apparent Kd,MS2 coat protein [1]; [3],43 nM
same,apparent Kd,MS2 coat protein [1]; [4],46.8 nM
CCGGCAACGUAAGGAUAUGAUUCGCGUCUUGACAUGAGGAUCACCCAUGUAACUGUCGAAAUGGCUCAGAAGGUACCAGUGCCC,apparent Kd,MS2 coat protein [1]; [5],26.6 nM
same,apparent Kd,MS2 coat protein [1]; [6],17.9 nM
AGUACAUCGGAGAAGGUGCAAGGUUAGCUUUCGCAAGGAUAUCCACACCCUUAGUACAGUGCUACAUGAGGAUCACCCAUGUUA,apparent Kd,MS2 coat protein [1]; [3],10.1 nM
same,apparent Kd,MS2 coat protein [1]; [4],10.2 nM
UAGACCGAAGGAUAUACAUGAGGAUCACCCAUGUCAAGGACAUACCCACGAAAGGCACGUAGAAGGUCGGCAUA,apparent Kd,MS2 coat protein [1]; [3],18.2 nM
same,apparent Kd,MS2 coat protein [1]; [4],33.1 nM
CGGCCACAUGAGGAUCACCCAUGUAGUUCGUCUAAAGGAUAUCCAGGUGGGUGACUCCAAGGAGAAGGUUAGGACG,apparent Kd,MS2 coat protein [1]; [5],54.7 nM
same,apparent Kd,MS2 coat protein [1]; [6],39.3 nM
CGGUGAUAUGAAGGAUAUGCACAUGAGGAUCACCCAUGUAACCACUAGAACAAAACGUAGUAACCGCAGAAGGUCAGCAGUAGU,apparent Kd,MS2 coat protein [1]; [5],23.6 nM
same,apparent Kd,MS2 coat protein [1]; [6],14.5 nM
UCCCAUAUAGUAGGAUAUCUGCUACAUGAGGAUCACCCAUGUCAUAUUUUUUACCAGUCUUAGAUAGAGAAGGACUGUGGACCU,apparent Kd,MS2 coat protein [1]; [5],590 nM
same,apparent Kd,MS2 coat protein [1]; [6],373 nM
GUUUUCAACUUGUAGGAUAUUUCUCACGAGACAUGAGGAUCACCCAUGUAGUGAACCAGGGAUCGAAAGAAGGACAUCAUGACGGU,apparent Kd,MS2 coat protein [1]; [5],75.2 nM
same,apparent Kd,MS2 coat protein [1]; [6],49.9 nM
CCUUCCUAGUGAGGAUAUCGGCUUGGACUCGAGCGAGAAGGCACCUAAUCGAAGAACUUUUAUCCACAUGAGGAUCACCCAUGU,apparent Kd,MS2 coat protein [1]; [5],11.8 nM
same,apparent Kd,MS2 coat protein [1]; [6],11.1 nM
CACAUGAGGAUCACCCAUGUGUGGUGGGUGGUGCAACAUUGUAAGGAUAUAAUGGACGUCGGCCCUUAGAAGGUACAUUGUACG,apparent Kd,MS2 coat protein [1]; [3],139 nM
same,apparent Kd,MS2 coat protein [1]; [4],110 nM
CCCAGUUAGGAAGGAUAUUGUACAUGAGGAUCACCCAUGUAAUAAAUGAGGAUCUCGGAUGUAUACAAGAAGGUCCGGAUAGGC,apparent Kd,MS2 coat protein [2]; [3],71.6 nM
same,apparent Kd,MS2 coat protein [2]; [4],136 nM
AAAGUUUAAGCAGGAUAUCGACCAUUCCUUGAUGCUUCAUUGGUGCACAUGAGGAUCACCCAUGUCGAGAAGGGCUAUGAAGCU,apparent Kd,MS2 coat protein [2]; [3],15.6 nM
same,apparent Kd,MS2 coat protein [2]; [4],47.4 nM
CAUUGCGAAGGAUAUACAUGAGGAUCACCCAUGUGUUUCCUCACGCACGGGAGUAGCGGUAGAAGGUCGCAGAA,apparent Kd,MS2 coat protein [2]; [3],14.7 nM
same,apparent Kd,MS2 coat protein [2]; [4],29.4 nM
CUGAGGAAAGGAUAUACAUCAAACUCCUCAUCCUCGAAAGAACAUGAGGAUCACCCAUGUAGAAGGUUCGCGGU,apparent Kd,MS2 coat protein [2]; [3],37.2 nM
same,apparent Kd,MS2 coat protein [2]; [4],29.8 nM
GUUUGACAUGAGGAUCACCCAUGUAAGGAUAUACGAGUAGCUGCUAGGUAGUUAGUAUGUAGAAGGUGCGUGUU,apparent Kd,MS2 coat protein [2]; [3],65.7 nM
same,apparent Kd,MS2 coat protein [2]; [4],62.6 nM
UUGUUGUAUGUAGGAUAUGCAUAUUAUUAUUAUGCAGAAGGACAUGAGGAUCACCCAUGUGUAUUAUUAUUAUAUAUUAUAUAU,apparent Kd,MS2 coat protein [2]; [3],25.5 nM
same,apparent Kd,MS2 coat protein [2]; [4],44.1 nM
GUCUGACAUGAGGAUCACCCAUGUAUUCGAGCAUGAGGAUAUAUGACUCGUCAUCGGCGGAUAGAAGGCAUGGUUG,apparent Kd,MS2 coat protein [2]; [5],169 nM
same,apparent Kd,MS2 coat protein [2]; [6],192 nM
GGGUCAUAUGUUAGGAUAUUGGAGGCAAGUGCCGUUAAGAAGGAACAUGAGGAUCACCCAUGUCUAACUGACUU,apparent Kd,MS2 coat protein [2]; [3],34.5 nM
same,apparent Kd,MS2 coat protein [2]; [4],66 nM
UGUUACUAGUAAGGAUAUACUUGCAAUAAGCUUGUAGAAGGUACAGUCUUUUGUAUAACAUGUUUACAUGAGGAUCACCCAUGU,apparent Kd,MS2 coat protein [2]; [5],10.6 nM
same,apparent Kd,MS2 coat protein [2]; [6],9.66 nM
UAAGAUUAUGUAGGAUAUGGUUAUCUAUGUCUAGUUACUAGACAUAGAUAACCAGAAGGACAUGAGGAUCACCCAUGUUGAAUG,apparent Kd,MS2 coat protein [2]; [3],10.3 nM
same,apparent Kd,MS2 coat protein [2]; [4],44.4 nM
UGUCGGAGCAGAGGAUAUUACAUGAGGAUCACCCAUGUAUGAACCAAUAGCUGGAAACAGCAAUGUAAGAAGGCUGCGCCGACA,apparent Kd,MS2 coat protein [2]; [3],12.5 nM
same,apparent Kd,MS2 coat protein [2]; [4],153 nM
GCGUCAGAAUUAAUUGUGACAUACAGAAGGCAAUAUUAAGGUUAAGACAUGAGGAUCACCCAUGUUGAGGAUAUGUAGUGACGC,apparent Kd,MS2 coat protein [2]; [3],8.9 nM
same,apparent Kd,MS2 coat protein [2]; [4],15.8 nM
